Test results published in ChEMBL document CHEMBL1125520, “Improved brain delivery of AZT using a glycosyl phosphotriester prodrug” (1992).

How the values were obtained:
[1] = test system: Mus musculus; assay: In Vivo detection in Mice brains after oral administration of 20 mg/kg detected in the form of AZT phosphodiester 2 after 48 hr; format: functional
[2] = test system: Mus musculus; assay: In Vivo detection in Mice brains after oral administration of 41.63 mg/kg detected in the form of AZT 5`-P after 48 hr; format: functional
[3] = test system: Mus musculus; assay: In Vivo detection in Mice brains after oral administration of 41.63 mg/kg detected in the form of AZT after 24 hr; format: functional
[4] = test system: Mus musculus; assay: In Vivo detection in Mice brains after oral administration of 41.63 mg/kg detected in the form of AZT after 48 hr; format: functional
[5] = test system: Mus musculus; assay: In Vivo detection in Mice plasma after oral administration of 41.63 mg/kg detected in the form of AZT 5`-P after 0.5 hr; format: functional, organism-based; parameters: dose 41.63 mg/kg
[6] = test system: Mus musculus; assay: In Vivo detection in Mice plasma after oral administration of 41.63 mg/kg detected in the form of AZT 5`-P after 24 hr; format: functional, organism-based; parameters: dose 41.63 mg/kg
[7] = test system: Mus musculus; assay: In Vivo detection of total AZT in Mice brains after oral administration of 41.63 mg/kg after 48 hr; format: functional
Outline: (§1)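 Male Swiss mice (18–20 g) dosed orally with a 3 mM solution in […] vehicle; decapitated at 0.5–48 h. Brains were homogenized in acetonitrile-water (3:1), centrifuged at 6000g for 40 min at 4 °C, lyophilized, redissolved in water and filtered (0.45 µm). Reversed-phase C18 column-switching HPLC with diode-array detection; standard spiking; vehicle-fed controls. Three mice per point, triplicates.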

[8] = test system: Mus musculus; assay: In Vivo detection in Mice plasma after oral administration of 41.63 mg/kg detected in the form of AZT after 2 hr; format: functional, organism-based; parameters: dose 41.63 mg/kg
[9] = test system: Mus musculus; assay: In Vivo detection in Mice plasma after oral administration of 41.63 mg/kg detected in the form of AZT after 4 hr; format: functional, organism-based; parameters: dose 41.63 mg/kg
[10] = test system: Mus musculus; assay: In Vivo detection in Mice plasma after oral administration of 41.63 mg/kg detected in the form of AZT phosphodiester 2 after 0.5 hr; format: functional, organism-based; parameters: dose 41.63 mg/kg
[11] = test system: Mus musculus; assay: In Vivo detection in Mice plasma after oral administration of 41.63 mg/kg detected in the form of AZT after 1 hr; format: functional, organism-based; parameters: dose 41.63 mg/kg
[12] = test system: Mus musculus; assay: In Vivo detection of total AZT in Mice plasma after oral administration of 41.63 mg/kg after 0.5 hr; format: functional, organism-based; parameters: dose 41.63 mg/kg
Outline: (§2)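 Male Swiss mice (18–20 g, six weeks old) given the test substance or vehicle ([…]) by gavage as a 3 mM solution (1.5 µmol/mouse). Aortic blood was collected into heparinized tubes at 0.5–48 h and centrifuged at 13000g for 10 min. Plasma was stored at -22 °C and analysed by HPLC. Three mice were used per time point, in triplicate. Values were not corrected for recovery.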

[13] = test system: Mus musculus; assay: In Vivo detection of total AZT in Mice plasma after oral administration of 41.63 mg/kg after 24 hr; format: functional, organism-based; parameters: dose 41.63 mg/kg; outline: as §2
[14] = test system: Mus musculus; assay: In Vivo detection of total AZT in Mice plasma after oral administration of 41.63 mg/kg after 2 hr; format: functional, organism-based; parameters: dose 41.63 mg/kg; outline: as §2
[15] = test system: Mus musculus; assay: In Vivo detection of total AZT in Mice plasma after oral administration of 41.63 mg/kg after 48 hr; format: functional, organism-based; parameters: dose 41.63 mg/kg; outline: as §2
[16] = test system: Mus musculus; assay: In Vivo detection in Mice brains after oral administration of 41.63 mg/kg detected in the form of AZT phosphodiester 2 after 4 hr; format: functional
[17] = test system: Mus musculus; assay: In Vivo detection in Mice brains after oral administration of 58.33 mg/kg detected in the form of AZT 5`-P after 1 hr; format: functional
[18] = test system: Mus musculus; assay: In Vivo detection in Mice brains after oral administration of 58.33 mg/kg detected in the form of AZT 5`-P after 2 hr; format: functional
[19] = test system: Mus musculus; assay: In Vivo detection in Mice brains after oral administration of 58.33 mg/kg detected in the form of AZT 5`-P after 48 hr; format: functional
[20] = test system: Mus musculus; assay: In Vivo detection in Mice brains after oral administration of 58.33 mg/kg detected in the form of AZT 5`-P after 4 hr; format: functional
[21] = test system: Mus musculus; assay: In Vivo detection in Mice brains after oral administration of 58.33 mg/kg detected in the form of AZT 5`-P after 8 hr; format: functional
[22] = test system: Mus musculus; assay: In Vivo detection in Mice brains after oral administration of 58.33 mg/kg detected in the form of AZT after 0.5 hr; format: functional
[23] = test system: Mus musculus; assay: In Vivo detection in Mice brains after oral administration of 58.33 mg/kg detected in the form of AZT phosphodiester 2 after 0.5 hr; format: functional
[24] = test system: Mus musculus; assay: In Vivo detection in Mice brains after oral administration of 58.33 mg/kg detected in the form of AZT phosphodiester 2 after 24 hr; format: functional
[25] = test system: Mus musculus; assay: In Vivo detection in Mice brains after oral administration of 58.33 mg/kg detected in the form of AZT phosphodiester 3 after 0.5 hr; format: functional
[26] = test system: Mus musculus; assay: In Vivo detection of total AZT in Mice brains after oral administration of 58.33 mg/kg after 4 hr; format: functional; outline: as §1
[27] = test system: Mus musculus; assay: In Vivo detection in Mice plasma after oral administration of 58.33 mg/kg detected in the form of AZT 5`-P after 0.5 hr; format: functional, organism-based; parameters: dose 58.33 mg/kg
[28] = test system: Mus musculus; assay: In Vivo detection in Mice plasma after oral administration of 58.33 mg/kg detected in the form of AZT 5`-P after 2 hr; format: functional, organism-based; parameters: dose 58.33 mg/kg
[29] = test system: Mus musculus; assay: In Vivo detection in Mice plasma after oral administration of 58.33 mg/kg detected in the form of AZT 5`-P after 48 hr; format: functional, organism-based; parameters: dose 58.33 mg/kg
[30] = test system: Mus musculus; assay: In Vivo detection in Mice plasma after oral administration of 58.33 mg/kg detected in the form of AZT phosphodiester 3 after 1 hr; format: functional, organism-based; parameters: dose 58.33 mg/kg; outline: as §2
[31] = test system: Mus musculus; assay: In Vivo detection in Mice plasma after oral administration of 58.33 mg/kg detected in the form of AZT phosphodiester 3 after 2 hr; format: functional, organism-based; parameters: dose 58.33 mg/kg; outline: as §2
[32] = test system: Mus musculus; assay: In Vivo detection of total AZT in Mice brains after oral administration of 58.33 mg/kg after 0.5 hr; format: functional; outline: as §1
[33] = test system: Mus musculus; assay: In Vivo detection of total AZT in Mice plasma after oral administration of 58.33 mg/kg after 48 hr; format: functional, organism-based; parameters: dose 58.33 mg/kg; outline: as §2
[34] = test system: Mus musculus; assay: In Vivo detection of total AZT in Mice plasma after oral administration of 58.33 mg/kg after 8 hr; format: functional, organism-based; parameters: dose 58.33 mg/kg; outline: as §2
[35] = test system: Mus musculus; assay: In Vivo detection in Mice plasma after oral administration of 58.33 mg/kg detected in the form of AZT after 48 hr; format: functional, organism-based; parameters: dose 58.33 mg/kg; outline: as §2
[36] = test system: Mus musculus; assay: In Vivo detection in Mice plasma after oral administration of 58.33 mg/kg detected in the form of AZT after 8 hr; format: functional, organism-based; parameters: dose 58.33 mg/kg; outline: as §2
[37] = test system: Mus musculus; assay: In Vivo detection in Mice plasma after oral administration of 58.33 mg/kg detected in the form of AZT phosphodiester 2 after 1 hr; format: functional, organism-based; parameters: dose 58.33 mg/kg; outline: as §2
[38] = test system: Mus musculus; assay: In Vivo detection in Mice plasma after oral administration of 58.33 mg/kg detected in the form of AZT phosphodiester 2 after 48 hr; format: functional, organism-based; parameters: dose 58.33 mg/kg; outline: as §2
[39] = test system: Mus musculus; assay: In Vivo detection in Mice plasma after oral administration of 58.33 mg/kg detected in the form of AZT phosphodiester 2 after 4 hr; format: functional, organism-based; parameters: dose 58.33 mg/kg; outline: as §2
[40] = test system: Mus musculus; assay: In Vivo detection in Mice plasma after oral administration of 58.33 mg/kg detected in the form of AZT phosphodiester 3 after 8 hr; format: functional, organism-based; parameters: dose 58.33 mg/kg; outline: as §2

In the case of Cc1cn([C@H]2C[C@H](N=[N+]=[N-])[C@@H](COP(=O)(O)OCCO[C@H]3O[C@H](CO)[C@@H](O)[C@H](O)[C@@H]3O)O2)c(=O)[nH]c1=O, the Brain content [1] is reported as 2.5 nM ml-1, the Brain content [2] is reported as 48.5 nmol/g and the Brain content [3] is reported as 0.8 nmol/g. The Brain content [4] was 0.8 nmol/g, the Plasma content [5] was 20.4 nM ml-1 and the Plasma content [6] was 26.8 nM ml-1. For the same compound, the Brain content [7] was 51.8 nM ml-1, the Plasma content [8] was 3.1 nM ml-1 and the Plasma content [9] was 0 nM ml-1. For the same compound, the Plasma content [10] was 4.5 nM ml-1, the Plasma content [11] was 18.3 nM ml-1 and the Plasma content [12] was 56.5 nM ml-1. For the same compound, the Plasma content [13] was 26.8 nM ml-1, the Plasma content [14] was 19.7 nM ml-1 and the Plasma content [15] was 17.9 nM ml-1. For the same compound, the Brain content [16] was 7.9 nM ml-1.

Compound CCCCCCCCCCCCCCCCOP(=O)(OCCO[C@H]1O[C@H](CO)[C@@H](O)[C@H](O)[C@@H]1O)OCC1OC(n2cc(C)c(=O)[nH]c2=O)CC1N=[N+]=[N-] (stereo not given in full) has a Brain content [17] of 147 nmol/g, a Brain content [18] of 133 nmol/g and a Brain content [19] of 58.6 nmol/g. For the same compound, the Brain content [20] was 114 nmol/g, the Brain content [21] was 106 nmol/g and the Brain content [22] was 1.5 nmol/g. The Brain content [23] was 0.3 nmol/g, the Brain content [24] was 5.2 nmol/g and the Brain content [25] was 0 nmol/g. For the same compound, the Brain content [26] was 122 nmol/g, the Plasma content [27] was 12.1 nM ml-1 and the Plasma content [28] was 4 nM ml-1. For the same compound, the Plasma content [29] was 14.2 nM ml-1, the Plasma content [30] was 0 nM ml-1 and the Plasma content [31] was 0 nM ml-1. It also gave a Brain content [32] of 38.5 nM ml-1, a Plasma content [33] of 14.2 nM ml-1 and a Plasma content [34] of 26.3 nM ml-1. For the same compound, the Plasma content [35] was 0 nM ml-1, the Plasma content [36] was 8.6 nM ml-1 and the Plasma content [37] was 0 nM ml-1. The Plasma content [38] was 0 nM ml-1, the Plasma content [39] was 0 nM ml-1 and the Plasma content [40] was 0 nM ml-1.
